Series [1] is described as follows: Inhibition of HFIP-induced amyloid beta (1-40) aggregation after 2 hrs by thioflavin T fluorescence method. The gist of the method: (§1)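 Pre-monomerized Aβ1-40 (HFIP-dissolved, lyophilized) at 30 µM in PBS (0.01 M, NaCl 0.1 M, pH 7.4) with 2% HFIP and 10% DMSO, coincubated with compound in triplicate at 25 °C for 2 h. Sample mixed with 25 µM ThT in 0.025 M phosphate pH 6.0; excitation 440 nm, emission 485 nm. Peptide-free blanks subtracted; % inhibition versus control. Primary screen at 100 µM. IC50 from 5–7 concentrations (200–0.01 µM) tested in duplicate, three independent experiments.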

In series [2] the target is Acetylcholinesterase (Electrophorus electricus) (UniProt O42275). The series can be described thus: Inhibition of electric eel AChE using acetylthiocholine iodide as substrate at 10 uM after 20 mins by Ellman's method.
The target in series [3] is Cholinesterase (Equus caballus) (UniProt P81908). Put plainly: Inhibition of equine serum BChE using butyrylthiocholine iodide as substrate at 10 uM after 20 mins by Ellman's method. In general terms: DTNB colorimetry detects thiols as they appear.
The nature of series [4]: Inhibition of HFIP-induced amyloid beta (1-40) aggregation at 100 uM after 2 hrs by thioflavin T fluorescence method. The method, boiled down:
as §1

A further series addresses Cholinesterase (Equus caballus, UniProt P81908). The series can be described thus: Inhibition of equine serum BChE using butyrylthiocholine iodide as substrate after 20 mins by Ellman's method. The method, boiled down: (§2)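 Enzyme (eel AChE 463 U/mg or equine serum BChE 13 U/mg) in 0.1 M phosphate buffer pH 8.0 with DTNB, preincubated with inhibitor 20 min at 25 °C. Then acetylthiocholine or butyrylthiocholine iodide added; absorbance rise at 412 nm read 5.0 min at 25 °C. DMSO below 1%. IC50 from nonlinear regression of response/log(concentration), six to seven concentrations, 1×10^-8 to 1×10^-4 M. Means of three independent experiments.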

Series [5] in a line: Inhibition of amyloid beta (1-42) aggregation at 100 uM measured at 8 hrs and 24 hrs by thioflavin T fluorescence method. The method, boiled down:
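Aβ1-42 (30 µM) in PBS/10% DMSO at 37 °C, alone or with compound at 100 µM. ThT fluorescence (ex 440, em 485 nm) read at 8 h and 24 h, reported in arbitrary units; mean ± SEM of three independent experiments.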

For another series, the target named is Acetylcholinesterase (Electrophorus electricus, UniProt O42275). The series can be described thus: Inhibition of electric eel AChE using acetylthiocholine iodide as substrate after 20 mins by Ellman's method. The gist of the method: as §2
A short description of series [6]: Inhibition of amyloid beta (1-40) beta-sheet transition assessed as decrease in beta-sheet level after 7 days by CD spectroscopic analysis relative to control. To be noted: concentration not given here. The gist of the method:
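Aβ1-40 (50 µM) in PBS with 10% ethanol, alone or with compound (10 or 50 µM), incubated at 37 °C without agitation. CD spectra 195–250 nm were recorded at room temperature in a 0.1 cm cell, with buffer/ethanol or inhibitor blank baseline subtracted. Absolute ellipticity at 215 nm was followed over time and expressed relative to the control plateau.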

A short description of series [7]: Aqueous solubility of the compound in PBS buffer. Format: physicochemical. The gist of the method: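 Preliminary solubility in the incubation medium (PBS with up to 10% ethanol cosolvent) measured by UV spectroscopy; used to set the maximum soluble test concentration.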
Series [8] is described as follows: Inhibition of amyloid beta (1-40) fibrillation assessed as isolated fibrillar aggregates formation at 10 uM after 7 days by TEM analysis. The gist of the method: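 Aβ1-40 (50 µM) in PBS/10% ethanol, with compound at 10 or 50 µM, incubated at 37 °C for up to 10 days. Aliquots taken at 7 days were applied to carbon-coated grids and negatively stained with 2% w/v uranyl acetate. Imaged by TEM at 60 kV and 39 000-fold magnification, compared with self-aggregating control.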

As usually defined, the IC50 is the concentration at which inhibition is half-maximal. A word on the inhibition: it is the share of the control response that was lost under treatment. The solubility is how much of the substance goes into solution per volume.

Values after ≈ are worked out from the molar mass of the structure shown. Active and inactive are the calls of the source. The rule behind the calls is not given here.

Sequence of Cholinesterase (P81908 whole entry): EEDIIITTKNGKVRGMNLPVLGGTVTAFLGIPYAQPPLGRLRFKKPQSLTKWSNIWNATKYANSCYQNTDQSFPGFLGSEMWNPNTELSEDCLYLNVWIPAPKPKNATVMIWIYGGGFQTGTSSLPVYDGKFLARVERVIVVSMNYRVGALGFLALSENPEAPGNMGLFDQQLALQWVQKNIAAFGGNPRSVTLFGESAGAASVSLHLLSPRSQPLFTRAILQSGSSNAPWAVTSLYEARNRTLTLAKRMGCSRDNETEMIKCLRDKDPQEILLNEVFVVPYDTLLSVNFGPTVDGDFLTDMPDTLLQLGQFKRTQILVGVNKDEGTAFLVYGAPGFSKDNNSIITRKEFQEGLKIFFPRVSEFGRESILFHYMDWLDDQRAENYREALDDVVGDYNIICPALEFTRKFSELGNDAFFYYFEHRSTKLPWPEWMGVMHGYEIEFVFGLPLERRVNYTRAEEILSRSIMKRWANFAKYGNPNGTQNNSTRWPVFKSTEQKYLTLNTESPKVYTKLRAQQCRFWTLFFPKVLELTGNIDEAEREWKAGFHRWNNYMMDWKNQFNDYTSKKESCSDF
Sequence of Cholinesterase (Equus caballus) (P81908 whole entry): as above
Sequence of Acetylcholinesterase (Electrophorus electricus) (O42275 24-633 limits assumed): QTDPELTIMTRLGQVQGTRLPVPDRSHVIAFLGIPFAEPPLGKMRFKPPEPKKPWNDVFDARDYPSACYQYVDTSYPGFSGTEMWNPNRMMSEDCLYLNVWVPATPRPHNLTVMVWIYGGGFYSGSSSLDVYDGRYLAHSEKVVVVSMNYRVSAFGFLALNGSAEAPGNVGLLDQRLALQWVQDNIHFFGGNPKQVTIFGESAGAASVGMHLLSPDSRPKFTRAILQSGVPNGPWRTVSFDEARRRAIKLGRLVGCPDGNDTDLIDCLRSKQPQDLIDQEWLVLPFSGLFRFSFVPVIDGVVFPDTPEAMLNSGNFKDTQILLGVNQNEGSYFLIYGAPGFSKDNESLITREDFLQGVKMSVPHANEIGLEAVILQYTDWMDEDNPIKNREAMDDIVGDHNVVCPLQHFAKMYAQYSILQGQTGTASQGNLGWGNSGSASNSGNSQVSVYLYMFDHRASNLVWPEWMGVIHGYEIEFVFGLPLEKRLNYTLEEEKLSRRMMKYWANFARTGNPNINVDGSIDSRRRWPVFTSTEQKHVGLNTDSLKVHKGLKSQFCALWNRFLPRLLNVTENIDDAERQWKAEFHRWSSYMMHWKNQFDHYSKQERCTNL
Sequence of Acetylcholinesterase (O42275 whole entry): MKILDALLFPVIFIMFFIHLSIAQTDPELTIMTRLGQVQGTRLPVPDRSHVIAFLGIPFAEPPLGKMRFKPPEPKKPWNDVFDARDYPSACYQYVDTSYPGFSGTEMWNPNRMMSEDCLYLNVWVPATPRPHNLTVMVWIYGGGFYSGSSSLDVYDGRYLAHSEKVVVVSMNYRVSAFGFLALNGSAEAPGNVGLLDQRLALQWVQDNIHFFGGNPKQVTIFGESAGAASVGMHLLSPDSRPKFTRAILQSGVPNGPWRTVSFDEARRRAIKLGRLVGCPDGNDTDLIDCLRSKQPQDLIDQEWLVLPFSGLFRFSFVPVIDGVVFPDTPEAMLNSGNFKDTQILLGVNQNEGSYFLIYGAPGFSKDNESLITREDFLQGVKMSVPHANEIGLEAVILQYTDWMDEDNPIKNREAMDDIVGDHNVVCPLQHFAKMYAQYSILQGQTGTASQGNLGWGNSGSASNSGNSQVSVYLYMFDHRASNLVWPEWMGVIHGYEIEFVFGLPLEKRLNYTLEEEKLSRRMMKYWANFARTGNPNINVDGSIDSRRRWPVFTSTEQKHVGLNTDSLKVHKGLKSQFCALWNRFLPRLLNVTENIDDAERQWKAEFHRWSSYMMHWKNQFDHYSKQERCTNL

For `CCN(CC)c1cc2nc(-c3ccccc3)nn3c4ccccc4c(c1=O)c23`, in series [1], the concentration for half-maximal inhibition (IC50) is 1400 nM. Further, the inhibition in series [2] stood at 46%; in series [3] it was 54%.

In the case of `O=c1cc2n(-c3ccccc3)nc(-c3ccccc3)nc-2cc1Nc1ccccc1`, the inhibition in series [4] worked out at 13%; in [2] it was 57%; in [3], 9%.

In series [1], `O=c1cc2n(-c3ccccc3)nc(-c3ccccc3)nc-2cc1N1CCCCCC1` came in with an IC50 of 2800 nM. Moreover, the inhibition in series [2] came to 46%; in series [3] it was 47%.

For `CN(c1ccccc1)c1cc2nc(-c3ccccc3)nn(-c3ccccc3)c-2cc1=O`, the inhibition turned out to be 51% in series [4], 57% in series [2] and 11% in [3].

`O=c1cc2n(-c3ccccc3)nc(-c3ccccc3)nc-2cc1N1CCCC1`: the inhibition in [4] was determined as 68%; in [2] it was 54%; in series [3], 15%.

Turning to `CN(CCCCCCCCNc1cc2nc(-c3ccccc3)nn3c4ccccc4c(c1=O)c23)Cc1ccccc1`, the inhibition in [4] was 60%; in [2], 46%; in [3], 25%.

Turning to `CCN(Cc1ccccc1)c1cc2nc(-c3ccccc3)nn(-c3ccccc3)c-2cc1=O`, the IC50 in [1] was determined as 2100 nM. The inhibition in [2] is 53%; in series [3], 13%.

Regarding `O=c1cc2n(-c3ccccc3)nc(-c3ccccc3)nc-2cc1N1CCc2ccccc2C1`, the inhibition was 68% in series [4], 47% in [2] and 14% in [3].

`CN(Cc1ccccc1)c1cc2nc(-c3ccccc3)nn3c4ccccc4c(c1=O)c23` had an IC50 in series [1] of 4100 nM. For the same compound, the values for the inhibition in [2] and in series [3] were 53% and 26%, respectively.

On to `O=c1cc2n(-c3ccccc3)nc(-c3ccccc3)nc-2cc1N1CCOCC1`, for which the figures for the inhibition in series [4], in [2] and in [3] were 48%, 42% and 0%, respectively.

On to `CN(CCCCCCCCN(C)c1cc2nc(-c3ccccc3)nn3c4ccccc4c(c1=O)c23)Cc1ccccc1`, for which the values for the IC50 (in [1]; against Cholinesterase) were 1400 nM and 25 nM, respectively. In series [2], the inhibition came out at 55%. Further, the inhibition entry in series [5] is “Active”.

Take `O=c1ccc2nc(-c3ccccc3)nn(-c3ccccc3)c-2c1`: the inhibition in [4] came to 39%; in series [2], 47%; in series [3] it was 27%.

Compound `O=c1cc2n(-c3ccccc3)nc(-c3ccccc3)nc-2cc1N1CCCCC1` came in with a half-maximal inhibitory concentration (IC50) in series [1] of 7100 nM. In addition, the inhibition in series [2] is 39%; in series [3] it was 7%.

`O=c1c(N2CCCC2)cc2nc(-c3ccccc3)nn3c4ccccc4c1c23` had an IC50 in [1] of 2000 nM. In addition, the inhibition is 44% in series [2] and 52% in [3].

As for `CCN(CC)c1cc2nc(-c3ccccc3)nn(-c3ccccc3)c-2cc1=O`, 17000 nM corresponded to half-maximal inhibition in [1] (IC50). For the same compound, the inhibition in series [2] stood at 55%; in series [3], 19%.

For `O=c1cc2n(-c3ccccc3)nc(-c3ccccc3)nc-2cc1N1CCN(Cc2ccccc2)CC1`, the inhibition was determined as 61% in [4], 56% in series [2] and 18% in series [3].

Consider `CC1CCCN(c2cc3nc(-c4ccccc4)nn(-c4ccccc4)c-3cc2=O)C1` (stereo not drawn), for which, in [1], half-maximal inhibition (IC50) required 730 nM. Also, the inhibition in [2] came to 55%; in series [3], 25%.

Take `CN(c1cc2nc(-c3ccccc3)nn(-c3ccccc3)c-2cc1=O)C1CCCCC1`: in series [1], inhibition was half-maximal at 4000 nM (IC50). Besides, the results for the inhibition in series [2] and in [3] were 55% and 37%, respectively.

As for `O=c1c(O)c(-c2ccc(O)c(O)c2)oc2cc(O)cc(O)c12`, in series [5], the inhibition entry is “Active”.

For `CN(C)CCCN(C)c1cc2nc(-c3ccccc3)nn3c4ccccc4c(c1=O)c23`, the IC50 in series [1] worked out at 7600 nM; at Cholinesterase, 4000 nM. This compound returned an inhibition in [2] of 49%.

Turning to `COc1cc2nc(-c3ccccc3)nn3c4ccccc4c(c1=O)c23`, the inhibition in series [4] came out at 33%; in series [2], 52%; in series [3] it was 11%.

Take `O=c1cc2n(-c3ccccc3)nc(-c3ccccc3)nc-2cc1N1CCN(c2ccccc2)CC1`: the results for the inhibition in [4] and in series [3] were 53% and 15%, respectively. Also, inhibition on Acetylcholinesterase was half-maximal at 2200 nM (IC50).

Consider `CC1CCN(c2cc3nc(-c4ccccc4)nn(-c4ccccc4)c-3cc2=O)CC1`, for which the inhibition in [4] worked out at 68%; in [2], 48%; in series [3] it was 11%.

For the compound `CN1CCN(c2cc3nc(-c4ccccc4)nn(-c4ccccc4)c-3cc2=O)CC1`, the results for the inhibition in series [4], in [2] and in series [3] were 55%, 55% and 12%, respectively.

Regarding `CN(CCCCCCCCNc1cc2nc(-c3ccccc3)nn(-c3ccccc3)c-2cc1=O)Cc1ccccc1`, the IC50 in series [1] is 21000 nM. The figures for the inhibition in [2] and in [3] were 45% and 28%, respectively.

On to `CN(CCCCCCCCN(C)c1cc2nc(-c3ccccc3)nn(-c3ccccc3)c-2cc1=O)Cc1ccccc1`, for which the figures for the 50% inhibitory concentration (IC50) (in series [1]; against Cholinesterase) were 65000 nM and 310 nM, respectively. In [2], this compound came in with an inhibition of 50%.

In turn, `O=c1cc2n(-c3ccccc3)nc(-c3ccccc3)nc-2cc1N1CCC(c2ccccc2)CC1` displayed a concentration for half-maximal inhibition (IC50) in series [1] of 1500 nM. For the same compound, the inhibition in [2] worked out at 35%; in series [3], 10%.

Compound `CN(Cc1ccccc1)c1cc2nc(-c3ccccc3)nn(-c3ccccc3)c-2cc1=O` returned an IC50 in series [1] of 1000 nM. In addition, the inhibition in [2] amounted to 56%; in [3] it was 22%.

As for `O=c1cc2n(-c3ccccc3)nc(-c3ccccc3)nc-2cc1Sc1ccccc1`, the inhibition in [4] stood at 42%; in series [2], 49%; in series [3], 6%.

In series [1], `CC1CCCN(c2cc3nc(-c4ccccc4)nn4c5ccccc5c(c2=O)c34)C1` (stereo not drawn) showed a half-inhibitory concentration (IC50) of 5500 nM. In addition, the inhibition in series [2] was determined as 27%; in series [3] it was 53%.

Take `O=c1c(N2CCC(c3ccccc3)CC2)cc2nc(-c3ccccc3)nn3c4ccccc4c1c23`: half-maximal inhibition in series [1] (IC50) required 3900 nM. Further, the inhibition was found to be 48% in [2] and 11% in series [3].

Turning to `COc1cc2nc(-c3ccccc3)nn(-c3ccccc3)c-2cc1=O`, the figures for the inhibition in series [4], in series [2] and in series [3] were 60%, 47% and 15%, respectively.

The compound `O=c1cc2n(-c3ccccc3)nc(-c3ccccc3)nc-2cc1N1CCCc2ccccc21` registered a half-inhibitory concentration (IC50) in [1] of 6700 nM. Moreover, the inhibition in series [2] worked out at 41%; in series [3], 10%.

Take `CN(CCCCCN(C)c1cc2nc(-c3ccccc3)nn(-c3ccccc3)c-2cc1=O)Cc1ccccc1`: in series [6], the inhibition came to 40%. Besides, the IC50 was determined as 1400 nM in series [1], 1500 nM against Acetylcholinesterase and 1900 nM on Cholinesterase. Further, in series [7], the solubility was 10 µM (≈ 5.18 µg/mL). Further, the inhibition entry in [8] and in series [5] was “Active” throughout.

`CN(C)CCCN(C)c1cc2nc(-c3ccccc3)nn(-c3ccccc3)c-2cc1=O`: the inhibition in series [4] was 45%; in series [2] it was 46%; in [3], 18%.

In series [1], `CC1CC(C)CN(c2cc3nc(-c4ccccc4)nn(-c4ccccc4)c-3cc2=O)C1` (stereo not drawn) gave an IC50 of 1200 nM. The inhibition in [2] stood at 46%; in series [3], 18%.

Turning to `CC1CCCCN1c1cc2nc(-c3ccccc3)nn(-c3ccccc3)c-2cc1=O` (stereo not drawn), the midpoint of inhibition in series [1], the IC50, lay at 370 nM. Also, the inhibition in series [2] came out at 0%; in series [3], 22%. The inhibition entry in [5] is “Active”.

Regarding `O=c1cc2n(-c3ccccc3)nc(-c3ccccc3)nc-2cc1N1CCSCC1`, the inhibition in series [4] amounted to 62%; in series [2], 42%; in series [3] it was 0%.
